Assays:
Type in all cases: functional
H4 [1] = assay: Increase in light chain 3-GFP+ autophagosome vesicle intensity per cell in human H4 cells at 3.8 uM after 24 hrs by high throughput fluorescence microscopy relative to control
How it was run: (§1)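 H4 cells stably expressing LC3-GFP, seeded in 96-well plates and exposed to compound for 24 h; fixed in 4% paraformaldehyde, nuclei stained with 3 μg/ml DAPI. Automated fluorescence microscopy scored number, size and intensity of LC3-GFP spots; values expressed relative to DMSO-treated wells, rapamycin positive control. Triplicate wells, mean ± SD; experiments repeated three times.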

H4 [2] = assay: Increase in light chain 3-GFP+ autophagosome vesicle area per cell in human H4 cells at 3.8 uM after 24 hrs by high throughput fluorescence microscopy relative to control; how it was run: as §1
H4 [3] = assay: Increase in light chain 3-GFP+ autophagosome vesicle number per cell in human H4 cells at 3.8 uM after 24 hrs by high throughput fluorescence microscopy relative to control; how it was run: as §1
H4 [4] = assay: Induction of light chain 3-GFP level in human H4 cells at 3.8 uM after 24 hrs by high throughput fluorescence microscopy relative to control
How it was run: (§2)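 H4 cells stably expressing LC3-GFP, kept in DMEM/10% FBS at 37°C, 5% CO2, were seeded in 96-well plates and exposed to compound for 24 h. Cells were then fixed in 4% paraformaldehyde and stained with 3 μg/ml DAPI. Automated fluorescence microscopy scored the number, size and intensity of LC3-GFP spots. Values are percent of DMSO wells, in triplicate, mean ± SD. Rapamycin served as positive control.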

H4 [5] = assay: Increase in light chain 3-GFP+ autophagosome vesicle area per cell in human H4 cells at 6.8 uM after 24 hrs by high throughput fluorescence microscopy relative to control
How it was run: (§3)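 H4 cells stably expressing LC3-GFP, seeded in 96-well plates and exposed to compound for 24 h; screening concentrations were 3–12 μM, with rapamycin 0.22 μM and bafilomycin A1 0.40 μM. Cells fixed in 4% paraformaldehyde and stained with 3 μg/ml DAPI. Number, size and intensity of LC3-GFP spots measured by high-throughput fluorescence microscopy and expressed as percent of DMSO-treated wells. Rapamycin was the positive control. Triplicate wells, mean ± SD; experiments repeated three times.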

H4 [6] = assay: Induction of light chain 3-GFP level in human H4 cells at 6.8 uM after 24 hrs by high throughput fluorescence microscopy relative to control
How it was run: (§4)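 H4 cells stably expressing LC3-GFP, grown in DMEM with 10% FBS, penicillin/streptomycin and 2 mM L-glutamine at 37°C, 5% CO2. Cells were seeded in 96-well plates and exposed to library compounds at 3–12 μM for 24 h, then fixed in 4% paraformaldehyde and stained with 3 μg/ml DAPI. LC3-GFP spot number, size and intensity were measured by high-throughput fluorescence microscopy and expressed relative to DMSO. Triplicates, mean ± SD.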

H4 [7] = assay: Increase in light chain 3-GFP+ autophagosome vesicle intensity per cell in human H4 cells at 6.8 uM after 24 hrs by high throughput fluorescence microscopy relative to control
How it was run: (§5)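 H4 cells stably expressing LC3-GFP were grown in DMEM with 10% FBS and 2 mM L-glutamine at 37°C, 5% CO2. They were exposed to each compound for 24 h, with DMSO as negative and rapamycin as positive control. Cells were then fixed in 4% paraformaldehyde and stained with 3 μg/ml DAPI. High-throughput fluorescence imaging scored LC3-GFP spot number, size and intensity, expressed relative to DMSO. Mean ± SD of triplicates; experiments repeated three times.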

H4 [8] = assay: Increase in light chain 3-GFP+ autophagosome vesicle number per cell in human H4 cells at 6.8 uM after 24 hrs by high throughput fluorescence microscopy relative to control; how it was run: as §5
H4 [9] = assay: Increase in light chain 3-GFP+ autophagosome vesicle intensity per cell in human H4 cells at 8.9 uM after 24 hrs by high throughput fluorescence microscopy relative to control; how it was run: as §5
H4 [10] = assay: Increase in light chain 3-GFP+ autophagosome vesicle area per cell in human H4 cells at 8.9 uM after 24 hrs by high throughput fluorescence microscopy relative to control; how it was run: as §3
H4 [11] = assay: Induction of light chain 3-GFP level in human H4 cells at 8.9 uM after 24 hrs by high throughput fluorescence microscopy relative to control; how it was run: as §4
H4 [12] = assay: Increase in light chain 3-GFP+ autophagosome vesicle number per cell in human H4 cells at 8.9 uM after 24 hrs by high throughput fluorescence microscopy relative to control; how it was run: as §4
H4 [13] = assay: Increase in long-lived protein degradation in human H4 cells after 2 hrs relative to control; design: concentration or dose not given beside the values
H4 [14] = assay: Increase in light chain 3-GFP+ autophagosome vesicle area per cell in human H4 cells at 4.8 uM after 24 hrs by high throughput fluorescence microscopy relative to control; how it was run: as §1
H4 [15] = assay: Increase in light chain 3-GFP+ autophagosome vesicle area per cell in human H4 cells at 7.71 uM after 24 hrs by high throughput fluorescence microscopy relative to control; how it was run: as §3
H4 [16] = assay: Increase in long-lived protein degradation in human H4 cells after 1 hr relative to control; design: concentration or dose not given beside the values
H4 [17] = assay: Induction of light chain 3-GFP level in human H4 cells at 4.8 uM after 24 hrs by high throughput fluorescence microscopy relative to control; how it was run: as §2
H4 [18] = assay: Effect on FYVE-RFP+ vesicle intensity per cell in human H4 cells after 8 hrs relative to control; design: concentration or dose not given beside the values
How it was run: (§6)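 H4 cells stably expressing FYVE-RFP (H4-FYVE), grown in DMEM with 10% FBS, penicillin/streptomycin and 2 mM L-glutamine at 37°C, 5% CO2, seeded in 96-well plates and exposed to compound. Fixed in 4% paraformaldehyde, nuclei stained with 3 μg/ml DAPI, FYVE-RFP+ vesicles quantified by high-throughput fluorescence microscopy against DMSO control. Triplicate wells, mean ± SD.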

H4 [19] = assay: Induction of light chain 3-GFP level in human H4 cells at 7.71 uM after 24 hrs by high throughput fluorescence microscopy relative to control; how it was run: as §4
H4 [20] = assay: Increase in light chain 3-GFP+ autophagosome vesicle intensity per cell in human H4 cells at 4.8 uM after 24 hrs by high throughput fluorescence microscopy relative to control; how it was run: as §1
H4 [21] = assay: Increase in light chain 3-GFP+ autophagosome vesicle intensity per cell in human H4 cells at 7.71 uM after 24 hrs by high throughput fluorescence microscopy relative to control; how it was run: as §5
H4 [22] = assay: Increase in light chain 3-GFP+ autophagosome vesicle number per cell in human H4 cells at 4.8 uM after 24 hrs by high throughput fluorescence microscopy relative to control; how it was run: as §2
H4 [23] = assay: Increase in light chain 3-GFP+ autophagosome vesicle number per cell in human H4 cells at 7.71 uM after 24 hrs by high throughput fluorescence microscopy relative to control; how it was run: as §5
H4 [24] = assay: Increase in long-lived protein degradation in human H4 cells after 24 hrs relative to control; design: concentration or dose not given beside the values
H4 [25] = assay: Effect on FYVE-RFP+ vesicle intensity per cell in human H4 cells after 4 hrs relative to control; design: concentration or dose not given beside the values; how it was run: as §6
H4 [26] = assay: Increase in long-lived protein degradation in human H4 cells after 4 hrs relative to control; design: concentration or dose not given beside the values
H4 [27] = assay: Effect on FYVE-RFP+ vesicle intensity per cell in human H4 cells after 2 hrs relative to control; design: concentration or dose not given beside the values; how it was run: as §6
H4 [28] = assay: Induction of light chain 3-GFP level in human H4 cells at 12.7 uM after 24 hrs by high throughput fluorescence microscopy relative to control; how it was run: as §4
H4 [29] = assay: Increase in light chain 3-GFP+ autophagosome vesicle area per cell in human H4 cells at 12.7 uM after 24 hrs by high throughput fluorescence microscopy relative to control
H4 [30] = assay: Increase in light chain 3-GFP+ autophagosome vesicle number per cell in human H4 cells at 12.7 uM after 24 hrs by high throughput fluorescence microscopy relative to control; how it was run: as §5
H4 [31] = assay: Increase in light chain 3-GFP+ autophagosome vesicle intensity per cell in human H4 cells at 12.7 uM after 24 hrs by high throughput fluorescence microscopy relative to control

Which Activity (H4 [1]) does the source give for `C/C=C(/C)C(=O)O[C@H]1C(C)=C2[C@H]([C@@H]1OC(=O)CCCCCCC)[C@@](C)(OC(C)=O)C[C@H](OC(=O)CCC)[C@@]1(O)[C@H]2OC(=O)[C@@]1(C)O` [THAPSIGARGIN] here?
Its Activity is 187.15%.

And the Activity (H4 [2])?
The Activity was 199.81%.

And the Activity (H4 [3])?
The Activity was 193.06%.

What about the Activity (H4 [4]) of the same compound?
Its Activity is 63.77%.

`COc1cc(/C=C/C(=O)CC(=O)/C=C/c2ccc(O)c(OC)c2)ccc1O` [CURCUMIN] was tested. Which Activity (H4 [5]) did it give?
Its Activity is 228.38%.

What about the Activity (H4 [6]) of the same compound?
Its Activity is 59.32%.

And the Activity (H4 [7])?
The Activity was 249.22%.

And the Activity (H4 [8])?
Its Activity is 59.32%.

What does the source list for `C[C@H]([C@H](C)N1CC(=O)NC(=O)C1)N1CC(=O)NC(=O)C1`?
Activity (H4 [9]): 483.18%; Activity (H4 [10]): 402.47%; Activity (H4 [11]): 45.03%; Activity (H4 [12]): 339.59%

`NCCNS(=O)(=O)c1cccc2cnccc12` was tested. Which Activity (H4 [13]) did it give?
Its Activity is 91.55%.

And the Activity (H4 [14])?
Its Activity is 172.66%.

What about the Activity (H4 [15]) of the same compound?
Its Activity is 139.79%.

What about the Activity (H4 [16]) of the same compound?
Its Activity is 100.94%.

What about the Activity (H4 [17]) of the same compound?
The Activity was 49.3%.

And the Activity (H4 [18])?
The Activity was 83.01%.

And the Activity (H4 [19])?
The Activity was 96.7%.

What about the Activity (H4 [20]) of the same compound?
Its Activity is 15083%.

And the Activity (H4 [21])?
Its Activity is 156.16%.

And the Activity (H4 [22])?
The Activity was 181.04%.

And the Activity (H4 [23])?
Its Activity is 130.98%.

And the Activity (H4 [24])?
The Activity was 96.19%.

What about the Activity (H4 [25]) of the same compound?
The Activity was 79.63%.

What about the Activity (H4 [26]) of the same compound?
Its Activity is 96.55%.

And the Activity (H4 [27])?
The Activity was 102.35%.

How did the Activity (H4 [28]) turn out when `C[C@@]12C(=O)OC(=O)[C@]1(C)[C@H]1CC[C@@H]2O1` [CANTHARIDIN] was run?
Its Activity is 24.47%.

What about the Activity (H4 [29]) of the same compound?
Its Activity is 332.84%.

What about the Activity (H4 [30]) of the same compound?
The Activity was 259.49%.

And the Activity (H4 [31])?
The Activity was 463.81%.

— ChEMBL document CHEMBL1145471, “Small molecule regulators of autophagy identified by an image-based high-throughput screen” (Proc Natl Acad Sci U S A, 2007)
